Structures are written as SMILES.

For series [1], the system named is Mus musculus. Kind of series: Induction of spontaneous locomotor activity in Swiss-Webster albino mouse assessed as time required to show activity at 10.6 mg/kg, ip measured every 10 mins in first hour followed by every hour for 5 hrs. Format: functional. As to conditions: route intraperitoneal. The gist of the method: (§1)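 Mice weighing 22–24 g, acclimated at least 2 weeks, fed and watered freely until testing, and split into groups of five, each mouse used once. Sulfate salts in normal saline given ip at 0.2 mL/10 g. Controls received saline. Activity was counted as photocell beam interruptions in six-beam circular cages. Tests ran between 11:00 a.m. and 5:00 p.m.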

Series [2] in a line: Potency ratio of compound LD50 to protioamphetamine LD50 for ip dosed Swiss-Webster mouse. Format: ADME, organism-based. The note with it: in vivo.
Series [3] in a line: Acute toxicity in ip dosed Swiss-Webster mouse measured for 24 hrs. Type of series: organism-based. As to conditions: in vivo. The gist of the method:
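Groups of mice given three intraperitoneal doses (313, 353 and 394 μM/kg), 14–22 mice per dose, observed for 24 h. LD50 in mg/kg derived from regression dose-response curves by the Litchfield and Wilcoxon method.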

For series [4], the system named is Mus musculus. Kind of series: Induction of spontaneous locomotor activity in Swiss-Webster albino mouse assessed as time required to show activity at 27.2 umol/kg, ip measured every 10 mins in first hour followed by every hour for 5 hrs. Format: functional. The gist of the method:
as §1

The test system of series [5] is Mus musculus. Briefly: Induction of spontaneous locomotor activity in Swiss-Webster albino mouse assessed as total activity AUC at 10.6 mg/kg, ip. Format: functional, organism-based. The arrangement: dose 10.6 mg/kg. The note with it: tested as the 2H-labelled form. The method, boiled down: as §1
Series [6] relates to Mus musculus. Kind of series: Induction of spontaneous locomotor activity in Swiss-Webster albino mouse assessed as total activity AUC at 27.2 umol/kg, ip. Type of series: functional, organism-based. The note with it: tested as the 2H-labelled form. The gist of the method: as §1
Series [7] deals with Mus musculus. Briefly: Induction of spontaneous locomotor activity in Swiss-Webster albino mouse assessed as time required to show activity at 10 mg/kg, ip measured every 10 mins in first hour followed by every hour for 5 hrs. Format: functional. The note with it: route intraperitoneal. The method, boiled down: as §1
Series [8] has as its system Mus musculus. Briefly: Induction of spontaneous locomotor activity in Swiss-Webster albino mouse assessed as total activity AUC at 10 mg/kg, ip. Also on record: dose 10 mg/kg. Type of series: functional, organism-based. The gist of the method:
as §1

Usually LD50 stands for the dose expected to kill half of the subjects tested. On to `O=S(=O)(O)O.[2H]c1c([2H])c([2H])c(C([2H])([2H])C([2H])(N)C([2H])([2H])[2H])c([2H])c1[2H]` (racemic), for which the Time in the series on Mus musculus [1] came to 120 min. The selectivity ratio in series [2] was determined as 1.2. For the same molecule, the LD50 at 24 h in series [3] was 149 mg/kg.

As for `O=S(=O)(O)O.[2H]c1c([2H])c([2H])c(C([2H])([2H])C(C)N)c([2H])c1[2H]` (racemic), the Time with Mus musculus [4] is listed as 80 min. Besides, the selectivity ratio in series [2] worked out at 1.13. For the same molecule, in series [3], the LD50 at 24 h stood at 140 mg/kg.

As for `O=S(=O)(O)O.[2H]C([2H])([2H])C([2H])(N)C([2H])([2H])c1ccccc1` (racemic), the Time in the series on Mus musculus [4] turned out to be 100 min. Also, in series [2], the selectivity ratio was 1.16. In series [3], this molecule gave an LD50 at 24 h of 143 mg/kg.

In the case of `O=S(=O)(O)O.[2H]C(C)(N)Cc1ccccc1` (racemic), the Time in the series with Mus musculus [4] was 100 min.

For the molecule `O=S(=O)(O)O.[2H]C(c1ccccc1)C(C)N` (racemic), the Time with Mus musculus [4] amounted to 75 min.

Consider `O=S(=O)(O)O.[2H]C(C)(N)C([2H])([2H])c1ccccc1` (racemic), for which the Time with Mus musculus [4] was 105 min.

For the molecule `CC(N)Cc1ccccc1` (racemic), the AUC in the series on Mus musculus [5] is 350 cm2.

In the case of `CC(N)Cc1ccccc1` (racemic; 2), the AUC in the series with Mus musculus [6] is 349 cm2.

Regarding `CC(N)Cc1ccccc1` (racemic; 3), in the series on Mus musculus [6], the AUC amounted to 367 cm2.

For `CC(N)Cc1ccccc1` (racemic; 4), in the series with Mus musculus [6], the AUC was 370 cm2.

In the case of `CC(N)Cc1ccccc1` (racemic; 5), the AUC in the series with Mus musculus [6] came to 355 cm2.

With `CC(N)Cc1ccccc1` (racemic; 6), the AUC in the series on Mus musculus [6] is 374 cm2.

In series [3], `C[C@H](N)Cc1ccccc1.C[C@H](N)Cc1ccccc1.O=S(=O)(O)O` [DEXTROAMPHETAMINE SULFATE] had an LD50 at 24 h of 123 mg/kg. In the series with Mus musculus [7], the Time is 70 min. Moreover, the AUC in the series on Mus musculus [8] was 350 cm2.

The values are drawn from ChEMBL document CHEMBL3244257, “Effects of deuteration on locomotor activity of amphetamine” (J Med Chem, 1978).
